A selection: hits, their analogues and other compounds. The true share with any hit is near 4.1%.
Apaf1 inhib – inhibitors of human Apaf-1 apoptosome, primary screen, biochemical, DEVD-Rh110 fluorescence, uHTS; Apoptotic protease-activating factor 1 (Homo sapiens), O14727; reconstituted apoptosome caspase-3 activity; inhibition, % at 20 µM; 330,000 tested, 0.71% active; AID 489030, 2010; active = inhibition of at least 40% at 20 µM
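Material: reconstituted apoptosome with Apaf-1, cytochrome c, caspase-9, procaspase-3, dATP; medium: pH 7.5 Hepes buffer with CHAPS, BSA, DTT; also added: cytochrome c and DEVD-Rh110 substrate; timing: 30 min plus 50 min, RT; signal: Rh110 fluorescence intensity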
Mdm2 MdmX PPI – inhibitors of human Mdm2-MdmX association, primary screen, cell-based, luminescence, split luciferase, SaOS-2, uHTS; Protein Mdm4 (Homo sapiens) + E3 ubiquitin-protein ligase Mdm2 (Homo sapiens), …; AID 485346, 2010; inhibition, % at 8 µM; 330,000 tested, 3% active; SaOS-2 split-luciferase Mdm2/MdmX complementation;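 active = inhibition of at least 50% at 8 µM in the primary screen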
UBC13 polyUb – UBC13 polyubiquitin chain formation inhibitors, primary screen, biochemical, TR-FRET, uHTS; 330,000 tested, 0.47% active; AID 485273, 2010; inhibition, % at 20 µM; in the data active = inhibition above about 45%, passing the limit was not always enough
Target sequence (P61088 whole entry, looked up): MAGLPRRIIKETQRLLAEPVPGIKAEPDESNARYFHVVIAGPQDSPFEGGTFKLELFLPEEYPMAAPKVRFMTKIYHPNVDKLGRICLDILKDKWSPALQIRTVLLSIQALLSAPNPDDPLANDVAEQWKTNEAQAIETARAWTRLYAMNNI
CHOP UPR activ – activators of apoptotic CHOP UPR arm, primary screen, cell-based, CHO-CHOP luciferase reporter, luminescence, uHTS; UPR activation; percent of tunicamycin response over DMSO baseline; activation, % at 10 µM; 330,000 tested, 0.34% active; AID 449763, 2010;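 active = at 10 µM dose, activation of 40% or more, normalized to positive control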
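Dosing – one dose, 10 µM in 0.5% DMSO · System – CHO-CHOP cells, stable luciferase reporter of PERK-eIF2a-CHOP signalling · Input – 500 cells/well · Control set – tunicamycin 10 µg/mL final as positive, DMSO-only wells as negative · Timing – 6 h compound treatment, 37 °C · Measure – % activation vs tunicamycin · Technique – luminescence read with Steady-Glo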
XBP1 UPR activ – activators of adaptive XBP1 UPR arm, primary screen, cell-based, CHO-XBP1 luciferase reporter, luminescence, uHTS; IRE1-XBP1 UPR activation; percent of tunicamycin response, DMSO as zero; activation, % at 20 µM; 330,000 tested, 0.33% active;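 active = versus positive control, 20 µM dose yields 30% or more activation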
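Material: CHO cell line with stable XBP1 luciferase reporter; schedule: 16-18 h cell attachment at 37 °C, then 6 h compound exposure; signal: glow luminescence from Steady-Glo reagent; medium: serum-containing F12 medium, 10% FBS; benchmarks: tunicamycin 10 µg/mL and vehicle-only wells; read-out: percent activation relative to tunicamycin reference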
Mdm2-MdmX conf – Mdm2-MdmX complex disruptors, retested hits, confirmation, luminescence, single concentration. Mdm2-MdmX binding, luminescent assay. shares compounds with Mdm2 MdmX PPI. 10,000 tested, 55% active. inhibition, % at 8 µM. AID 489028, 2010; in the data active = inhibition above about 40%
FLuc counter – full-length luciferase signal inhibition, confirmation, counter-screen for Mdm2/MdmX interaction inhibitor project, cell-based, single concentration, SaOS-2 | shares compounds with Mdm2 MdmX PPI | inhibition, % at 8 µM | SaOS-2 full-length luciferase counterscreen, luminescence | 6,200 tested, 77% active;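 active = mean inhibition at 8 µM reaching about 37%, which flags the compound as non-specific, limit read from the data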;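 note: p53-null SaOS-2 cells with luciferase driven by a doxycycline-inducible promoter; compound on cells about two nights before reading with doxycycline added after day one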
Numbers stand for hits; 0 = inactive; ? = inconclusive; - = not tested or not shown; ! = a repeat was not active.

SMILES | Apaf1 inhib | Mdm2 MdmX PPI | UBC13 polyUb | CHOP UPR activ | XBP1 UPR activ | Mdm2-MdmX conf | FLuc counter
COc1cc(Nc2c3ccccc3nc3ccccc23)cc(OC)c1OC | 0 | 86.1 | 0 | 0 | 0 | 54.8 | 62.1
Cc1ccc(-n2nc3c(N4CCC(C(=O)NCc5cccc(F)c5)CC4)nnc(C)c3c2C)cc1 | 0 | 0 | 0 | 0 | 0 | - | -
Cc1[nH]nc(SCC(=O)NC2CCCC2)c1[N+](=O)[O-] | 0 | 0 | 0 | 0 | 0 | - | -
C/C(=N\NC(N)=S)c1ccccc1 | 0 | 0 | 0 | 0 | 0 | - | -
Nc1ccc(Br)c2c1C(=O)c1ccccc1C2=O | 0 | 0 | 0 | 0 | 0 | - | -
Cc1ccc(C(=O)OCC(=O)Nc2cc(F)ccc2F)cc1NC(=O)c1ccco1 | 0 | 0 | 0 | 0 | 0 | - | -
O=C(/C=C/c1ccncc1)c1ccc2c(c1)OCCO2 | 0 | 0 | 0 | 0 | 0 | - | -
CCOc1ccc(Nc2nnc(SCc3nc4ccccc4c(=O)[nH]3)s2)cc1 | 0 | 63 | 0 | 0 | 0 | 0 | -
O=c1c2ccccc2[nH]c(=S)n1CCCN1CCN(c2ccccc2F)CC1 | 0 | 66 | 0 | 0 | 0 | 0 | 81
Cc1ccc(NS(=O)(=O)c2c(C)[nH]c(C)c2C(=O)N2CCCCC2)c(Br)c1 | 0 | 0 | ? | 0 | 0 | - | -
O=C(NC(NC(=S)Nc1ccc(Cl)cc1Cl)C(Cl)(Cl)Cl)c1cccc([N+](=O)[O-])c1 (stereo unspecified) | 0 | 98 | 0 | 0 | 0 | 94 | 0
COC(=O)C1=C(C(=O)OC)[C@@H]2N(Cc3ccccc3)c3ccccc3[C@@]23C[C@@H](C(=O)OC)N(C(C)=O)C3=N1 | 0 | 0 | 0 | 0 | 0 | - | -
COC(=O)C1=CO[C@@H](O[C@@H]2O[C@H](CO)[C@@H](O)[C@H](O)[C@H]2O)C2C1CC(O)O[C@H]2C (stereo partly specified) | 0 | 0 | 0 | 0 | 0 | - | -
O=C(NCCCN1CCOCC1)c1ccc(-n2nc(C(F)(F)F)cc2-c2cccs2)cc1 | 0 | 76.6 | 0 | 0 | 0 | 0 | -
Cc1ccc(C(=O)c2cc([N+](=O)[O-])ccc2N2CCCCC2)c(C)c1 | 0 | 55 | 0 | 0 | 0 | 67 | 125
CC(C)Cn1c(=O)c(C(=O)Nc2ccncc2)c(O)c2ccccc21 | 0 | 69 | ? | 0 | 0 | 51 | 38
CCN(CC)c1nc(-c2ccccn2)nc(-c2ccccc2)c1C#N | 0 | 59 | 0 | 0 | 0 | 0 | -
CCSc1ncc(/C=N/Nc2ccc([N+](=O)[O-])cc2)n1C | 0 | 69 | 0 | 0 | 0 | 0 | -
CC(C)C(NC(=O)c1ccccc1)C(=O)N1CCN(C/C=C/c2ccccc2)CC1 (stereo unspecified) | 0 | 0 | 0 | 0 | 0 | - | -
Cc1cc(C)n(Cc2ccc(NC(=O)c3nn(C)cc3[N+](=O)[O-])cc2)n1 | 0 | 71 | 0 | 0 | 0 | 52 | 59
CC(=O)c1c(C)[nH]c(C(=O)Nc2ccc(C)cn2)c1C | 0 | 53 | 0 | 0 | 0 | 48 | 74
O=c1c2ccccc2[nH]c(=S)n1CCCN1CCN(c2ccccc2)CC1 | 0 | 80 | 0 | 0 | 0 | 43 | 63
COc1ccc2cc(C3CC(c4cccs4)=NN3C(C)=O)c(Cl)nc2c1 (stereo unspecified) | 0 | 55 | 0 | 0 | 0 | 0 | -
O=C(N/N=C/c1cccn1-c1ccc(O)cc1)c1cccc2ccccc12 | 0 | 64 | 0 | 0 | 0 | 0 | -
Cc1ccc(NC(CNS(=O)(=O)c2ccc(Cl)cc2)c2ccccc2)cc1 (stereo unspecified) | 0 | 52 | 0 | 0 | 0 | 0 | -
SMILES | Apaf1 inhib | Mdm2 MdmX PPI | UBC13 polyUb | CHOP UPR activ | XBP1 UPR activ | Mdm2-MdmX conf | FLuc counter
N/C(=N\OC(=O)CSc1ccccc1)c1ccncc1 | 0 | 0 | 0 | 0 | 0 | - | -
Cc1ccc(-n2nc(C)c3c2OC(N)=C(C#N)C3c2ccco2)cc1 (stereo unspecified) | 0 | 0 | 0 | 0 | 0 | - | -
O=C(CCl)NCc1cc(-c2ccc(Cl)cc2)no1 | 0 | 73 | 0 | 0 | 0 | 0 | 66
CCOc1ccccc1C(=O)N1CCN(c2cccc(Cl)c2)CC1 | 0 | 74 | 0 | 0 | 0 | 63 | 93
Cc1ccc(C)c(C(=O)CN2C(=O)c3ccccc3C2=O)c1 | 0 | 0 | 0 | 0 | 0 | - | -
Cc1ccc(NS(=O)(=O)c2ccc(Cl)c(NC(=S)NC(=O)C3CCCCC3)c2)cc1Cl | 0 | 72 | 0 | 0 | 0 | 0 | -
Cn1nc(-c2ccccc2)c(CSc2ccccc2Cl)c1Cl | 0 | 52.6 | 0 | 0 | 0 | 64.6 | 55.9
COc1cnc(-c2ccccn2)nc1N(C)C | 0 | 72 | 0 | 0 | 0 | 79 | 42
CCOC(=O)N/N=C/c1ccc(N(CC)CC)cc1O | 0 | 0 | 0 | 0 | 0 | - | -
O=C(CCl)Nc1cn(-c2ccccc2)nc1-c1ccc(F)cc1 | 0 | 86 | 0 | 0 | 0 | 44 | 0
CCN(CC)S(=O)(=O)c1ccc2c(c1)nc(SCc1nc3ccsc3c(=O)[nH]1)n2CC | 0 | 0 | 0 | 0 | 0 | - | -
COc1ccc(C(CNc2ccc(S(C)(=O)=O)cc2[N+](=O)[O-])N(C)C)cc1OC (stereo unspecified) | 0 | 0 | 0 | 0 | 0 | - | -
COc1cc2nc(N3CCN(C(=O)c4ccco4)CC3)nc(N)c2cc1OC | 0 | 96 | 0 | 0 | 0 | 51! | 57
CCCOc1ccc(C(=O)N/N=C/c2c[nH]c3ccc(Br)cc23)cc1 | 0 | 0 | 0 | 0 | 0 | - | -
CCOc1ccc(-c2nnc(NC(=O)c3ccc(OCC(C)C)c(OC)c3)o2)cc1 | 0 | 57 | 0 | 0 | 0 | 57 | 0
O=C(CNc1ccc(F)cc1)N/N=C/c1c(O)ccc2ccccc12 | 0 | 72 | 0 | 0 | 0 | 77 | 0
Nc1nc2ccccc2n1/N=C/c1ccc([N+](=O)[O-])s1 | 0 | 56 | 0 | 0 | 0 | 47 | 48
Cn1c(N2CCN(C(c3ccccc3)c3ccccc3)CC2)nc2c1c(=O)[nH]c(=O)n2C | 0 | 60 | 0 | 0 | 0 | 58 | 87
O=C(Nc1ccccc1)Nc1cc(Cl)cc(Cl)c1 | 0 | 91 | 0 | 0 | 0 | 80 | 0
O=C(NCc1ccc2c(c1)OCO2)C1CCN(c2nccc(C(F)(F)F)n2)CC1 | 0 | 0 | 0 | 0 | 0 | - | -
N=c1c2c(n(Cc3ccc(Br)cc3)c3c1CCC3)CCCC2 | 0 | 0 | 0 | 0 | 0 | - | -
CC1CCN(c2nc(CN3CCCCC3)nc3scc(-c4ccccc4)c23)CC1 | 0 | 57 | 0 | 0 | 0 | 0 | -
CCN(CC)C(=O)c1ccc(S(=O)(=O)c2ccccc2)cc1 | 0 | 0 | 0 | 0 | 0 | - | -
COc1ccccc1NC(=O)CSc1nc2n[nH]c(C)c2c(=N)n1-c1ccccc1Cl | 0 | 68 | 0 | 0 | 0 | 41 | 71
Cc1ccc(C)c(C2NC(=O)c3ccccc3N2)c1 (stereo unspecified) | 0 | 50.2 | 0 | 0 | 0 | 53.4 | 54.9
